The subject of data set [1] is Rattus norvegicus. The data set can be described thus: Reversal of ketamine-induced working memory deficit in Long Evans rat assessed as unbound brain concentration required to show effect at 0.1 mg/kg, sc by radial arm maze assay. In kind it is functional, organism-based. The essentials:
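Rats trained in a radial arm maze working-memory task, with deficit induced by ketamine. Compound dosed sc; errors compared with vehicle + ketamine. N = 20–23 per group, Hochberg test. Cbu at the tested doses estimated from satellite pharmacokinetic animals.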

In data set [2] the test system is Rattus norvegicus. Kind of data set: Effect on habituated locomotor activity in Long Evans rat at 0.32 to 3.2 mg/kg, sc. The settings on record: in vivo. In kind it is ADME, organism-based. The essentials: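 Rats dosed SC at 0.32, 1.0 and 3.2 mg/kg; conditioned avoidance responding also run in combination with risperidone 0.032 mg/kg.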
The next data set relates to Mus musculus. The data set can be described thus: In vivo effect on phosphorylated CREB level in CD-1 mouse brain striatum by immunoassay. Type of data set: functional, organism-based.

Active and inactive are the calls of the source. No cut-off for these calls is given here.

Regarding `Cc1nc(-c2cnn(C)c2-c2ccc(C(F)(F)F)cn2)c2c(N3CCC3)ncnn12` [PF-05180999], the Drug uptake(free) with Rattus norvegicus [1] worked out at 3.1 nM. Further, in the data set with Rattus norvegicus [2], the Activity entry was “Non-Toxic”. Moreover, the result with Mus musculus was inactive.

The values above are taken from ChEMBL document CHEMBL4024790 (J Med Chem, 2018).
